UCH37 DUB inh: inhibitors of human UCH37 deubiquitinase, primary screen, biochemical, Ub-AMC cleavage, fluorescence | Ubiquitin carboxyl-terminal hydrolase isozyme L5 (Homo sapiens), Q9Y5K5 | purified proteasome/UCH37 | inhibition, % (concentration not given with the values) | hit rate 0.33% among 330,000 | AID 588478, 2011;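 active = mean inhibition over replicate wells above about 20%, limit read from the data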;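 also: 0% = compound-free wells with enzyme and 100% = wells lacking proteasome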
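Material: Human UCH37 enzyme supplied as purified proteasome complex | Schedule: 30 min preincubation with enzyme, 25 min cleavage at room temperature | Detection: AMC fluorescence 355/460 nm | Measure: % inhibition of Ub-AMC cleavage fluorescence | Controls: Wells without proteasome as full block, compound-free enzyme plus substrate as uninhibited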
Arr AP2 block: inhibitors of beta-arrestin/AP2 binding, primary screen, biochemical, GPCR trafficking, flow cytometry | FITC-arrestin peptide / GST-AP2 beads; AP2 beta2 appendage carries R879A mutation | hit rate 0.31% among 340,000 | inhibition, % at 10 µM | AID 504490, 2011 | beta-arrestin 1 C-terminal peptide binding to AP2 beta2-adaptin appendage (human);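 active = inhibition above a set limit, near 3 SD of compounds lacking own fluorescence, cut at about 54% in these data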;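 also: plate controls were DMSO wells for no effect and 5 µM unlabelled arrestin peptide for full effect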
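Test system: GST-tagged AP2 beta2-adaptin appendage (R879A) on 4 µm glutathione beads; also added: fluorescein-tagged arrestin peptide at 50 nM final; timing: 12 min plus 1 h, RT; signal: flow cytometry, FL1 (488/535 nm); read-out: percent drop in bead-associated FITC signal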
PolyA inhibitor: polyadenylation inhibitors in yeast reporter cells, primary screen, luminescence, S. cerevisiae; S. cerevisiae SKY197-pL101 polyadenylation reporter, beta-gal luminescence; efflux-impaired pdr1/pdr3 knockout yeast; score 100 = 6 SD above DMSO; hit rate 0.02% among 300,000; AID 1875, 2009; activity score, % at 12 µM;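 active = lowest replicate activity score at least 50, where 100 means six control SD above control mean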;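 also: yeast exposed to compound for 9 h at 30 °C; higher score means more reporter readthrough which indicates perturbed polyadenylation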
APOBEC3G inh: APOBEC3G DNA deaminase inhibitors, primary screen, biochemical, fluorescence, single-stranded DNA substrate, uHTS | recombinant A3G, ssDNA deamination FAM/TAMRA fluorescence | hit rate 0.28% among 330,000 | DNA dC->dU-editing enzyme APOBEC-3G (Homo sapiens), Q9HC16 | AID 493012, 2011 | inhibition, % at 20 µM;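 active = inhibition of at least 40% at 20 µM, with no more than 30% in the related APOBEC3A deaminase screen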;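 also: plate controls were DMSO wells with A3G for no effect and wells lacking A3G enzyme for full effect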
Target sequence (Q9HC16 whole entry, looked up): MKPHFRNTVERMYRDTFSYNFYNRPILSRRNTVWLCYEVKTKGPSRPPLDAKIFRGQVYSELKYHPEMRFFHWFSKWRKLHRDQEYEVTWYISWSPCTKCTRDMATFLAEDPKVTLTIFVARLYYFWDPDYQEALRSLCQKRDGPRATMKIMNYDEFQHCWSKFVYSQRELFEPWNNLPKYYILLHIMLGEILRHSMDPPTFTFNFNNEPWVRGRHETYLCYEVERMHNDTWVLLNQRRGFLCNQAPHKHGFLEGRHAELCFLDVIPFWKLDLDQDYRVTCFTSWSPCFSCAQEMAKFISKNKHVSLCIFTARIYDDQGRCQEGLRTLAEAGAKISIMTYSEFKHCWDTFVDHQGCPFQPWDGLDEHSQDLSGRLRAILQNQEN
AHR act: AHR activators, primary screen, cell-based, luminescence, luciferase reporter, human; AHR-responsive luciferase reporter cells; Aryl hydrocarbon receptor (Homo sapiens), P35869; hit rate 2.5% among 320,000; activation, % at 5 µM; AID 2796, 2010; in the data active = activation above about 47%;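 also: 0% = vehicle wells and 100% = reference agonist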
APOBEC3A inh: APOBEC3A ssDNA deaminase inhibitors, primary screen, selectivity assay for APOBEC3G inhibitor project, biochemical, FAM/TAMRA oligo cleavage fluorescence. AID 493011, 2011. DNA dC->dU-editing enzyme APOBEC-3A (Homo sapiens), P31941. inhibition, % at 20 µM. recombinant A3A, FAM/TAMRA ssDNA deamination fluorescence. hit rate 0.41% among 330,000;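 active = at least 40% inhibition at 20 µM here, with at most 30% in a related deaminase screen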;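 also: plate controls were A3A with DMSO for no effect and wells lacking A3A enzyme for full effect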
Target sequence (P31941 whole entry, looked up): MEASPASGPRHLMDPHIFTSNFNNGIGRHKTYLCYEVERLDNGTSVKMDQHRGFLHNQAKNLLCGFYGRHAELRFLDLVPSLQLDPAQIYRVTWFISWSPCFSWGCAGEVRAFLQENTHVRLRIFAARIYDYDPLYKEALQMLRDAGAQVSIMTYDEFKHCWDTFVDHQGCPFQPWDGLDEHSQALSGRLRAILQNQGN
An asterisk follows results filed as active; i = inactive; ? = inconclusive; / = not tested or not shown. Rows were chosen to be rich in hits. Some 3.4% of all compounds tested hit in one or more screens of this group.

SMILES	UCH37 DUB inh	Arr AP2 block	PolyA inhibitor	APOBEC3G inh	AHR act	APOBEC3A inh
CC1CCc2c(C(=O)NCc3ccco3)csc2C1 (configuration not stated)	4	1	?	2	-2	2
O=C(Nc1ccc(C(F)(F)F)cc1)c1cccnc1N1CCOCC1	1	1	1	1	61*	2
COCCNC(=O)c1cc(-c2ccccc2OC)on1	-2	-1	-6	-9	-1	-4
Cc1ccsc1/C=N/N=C1\C(=O)Nc2ccccc21	/	-8	-24	-5	70*	-2
Cc1cccc(N2CCc3c2nc2ccc(Br)cc2c3N)c1	-23	5	-11	-5	108*	0
Cc1ccc(-c2csc(NCCc3nc4cc(Cl)c(Cl)cc4n3CCCO)n2)cc1	5	7	-3	6	18	-2
COc1ccc(-c2nc(-c3cccc(C)c3)[nH]c(=O)c2C#N)cc1	-99	-3	8	-5	0	-5
Cc1ccc(C=NNC(=O)Cn2nnc(N)n2)o1	5	/	/	/	/	/
Cc1ccc(-c2cc(C(=O)NN=Cc3c(C)nn(C)c3C)c3ccccc3n2)cc1C	-25	/	/	/	/	/
Cc1nc2ccccc2n1CC(=O)NN=Cc1ccccn1	-2	/	/	/	/	/
CCOc1ccccc1NC(=O)NC(C)c1ccc2c(c1)OCO2 (configuration not stated)	/	13	2	2	58*	1
CC(=O)[C@@H]1[C@@H]2C(=O)N(Cc3ccccc3)C(=O)[C@@H]2C2c3ccccc3C=CN21 (some centres not stated)	58*	-1	-14	-3	10	10
CC(=O)Nc1cccc(-c2csc(Nc3ncccn3)n2)c1	4	/	4	/	/	/
O=C(N/N=C/c1cc(Br)ccc1O)Nc1ccccc1	/	1	7	0	51*	1
CCCC(=O)Nc1cc(-c2nc3ncccc3o2)ccc1Cl	-9	12	19	-3	75*	5
CC(=O)c1c(C)[nH]c(C(=O)OCC(=O)c2c(N)n(C)c(=O)n(C)c2=O)c1C	-2	/	18	-6	-3	-4
CN(C)c1nc(Nc2ccc(Cl)cc2)nc(OCC#N)n1	3	-7	-2	-3	49*	-3
COc1ccc(C=Nn2c(C)nnc2C)c(OC)c1	-1	/	/	/	/	/
COc1cc(NC(=O)c2cccc(Cl)c2)c(OC)cc1NC(=O)CN1CCCCC1	0	0	3	-4	71*	1
CCOc1cc(C=NNC(=O)c2cccnc2)ccc1OCc1ccc(C(=O)OC)o1	6	/	/	/	/	/
Cc1ccc(SCCC(=O)NN=Cc2ccccc2O)cc1	-6	/	/	/	/	/
COc1ccc2nc(NNC(=O)COc3ccccc3)sc2c1	0	1	14	-6	72*	-1
Cc1ccc(CSCC(=O)Nc2ccc(F)cc2)cc1	4	-1	-4	-15	68*	-2
CN(C)c1ccc(C=NNC(=O)c2nnn(-c3nonc3N)c2COc2ccc(F)cc2)cc1	-38	/	/	/	/	/
O=C(CN1C(=O)COc2ccccc21)NCCN1CCCC1	0	9	11	-3	2	-1
SMILES	UCH37 DUB inh	Arr AP2 block	PolyA inhibitor	APOBEC3G inh	AHR act	APOBEC3A inh
CCN1CCn2c3c(c4cc(Br)ccc42)CCCC31 (configuration not stated)	2	3	-8	-4	49*	-3
Oc1ccc(-c2nccc(-c3cccs3)n2)cc1	1	17	-12	-6	70*	-4
Cc1cccc(NC(=O)c2cc(-c3cc(C)cc(C)c3O)n[nH]2)c1	2	-5	0	-7	66*	0
CCNC(=S)Nc1ccc(Oc2ccccc2)cc1	1	-8	-13	0	3	2
Cc1cccc(-n2c(=S)[nH]c3c(oc4ccccc43)c2=O)c1	2	-2	-5	/	62*	/
Oc1oc(-c2ccccc2Br)nc1C=Nc1ccccn1	8	/	/	/	/	/
O=C(NCc1ccc(Cl)cc1)C1CCCN(c2cnccn2)C1 (configuration not stated)	-10	46	5	-5	78*	-6
CC1(C)CC(=NNC(=S)Nc2ccccc2F)c2cc(O)ccc2O1	-41	/	/	/	/	/
COc1ccc(Cl)cc1NC(=O)c1noc(C)c1[N+](=O)[O-]	1	-5	-2	-5	55*	-3
O=C(Nc1cccc(-c2cn3cccnc3n2)c1)c1ccco1	i	7	3	-8	33	0
COc1cc(C)c(S(=O)(=O)N2CCCC2)cc1C	1	-1	-40	-2	-1	3
COC(=O)c1cc(Br)c(=O)n(CCc2ccc(O)cc2)c1	-3	3	-1	-8	-2	-3
N/C(=N\OC(=O)c1ccc(Cl)c([N+](=O)[O-])c1)c1ccccn1	/	14	-28	-5	-6	-4
CCc1ccc2c(c1)[C@H]1OCC[C@H]1[C@@H](c1cccs1)N2	6	16	-18	-4	78*	0
CCOc1ccc(CCNC(=O)CCS(=O)(=O)c2ccc(OC)cc2)cc1OCC	30*	2	0	6	2	11
Cn1c(O)c(N=Nc2ccc(F)cc2)c2ccccc21	3	39	-29	-5	44	5
CCOc1ccc(C2C(C(=O)Nc3ccccc3)=C(C)N=c3sc(=Cc4cccc(OCC(=O)O)c4)c(=O)n32)cc1 (configuration not stated)	3	/	/	/	/	/
CC(/C=C/C(=O)c1ccc(C)cc1)=C\c1ccccc1	1	-4	-12	-7	64*	-3
O=C(Nc1ccc(Cl)c(Cl)c1)c1cccnc1	4	10	-11	1	71*	5
CCn1c(SCC(=O)NCc2ccccc2)nc2ccccc2c1=O	1	-2	2	-7	-2	-2
O=C(Cn1cncn1)N/N=C/c1cccc2ccccc12	/	2	2	-5	70*	0
O=C(/C(=C/c1ccc(Cl)cc1)c1nc2ccccc2[nH]1)c1cccs1	/	30	-64	-6	58*	-2
CC(CC(=O)Nc1ccccn1)=NNC(=O)C(=O)Nc1ccccc1C	1	/	/	/	/	/
Clc1ccc(-c2cnn3c(-c4ccncc4)ccnc23)cc1	1	-8	-19	-6	72*	-1
CC(=O)Nc1ccc(NC(C)=O)s1	0	-1	8	-5	-1	-4

Source: PubChem
